# Laboratory results as given in article PMC3954946 (Journal of medicinal chemistry, 2013).
# pEC50: −log10 of the molar value.
# Experiments:
# HCV genotype 1 (GT-1) = settings: triple combination with Peg-IFN/RBV, genotype-1 naive patients; cited from earlier work
# [1] = system: HCV GT-1a H77 subgenomic replicon; assay: Stable HCV GT-1a H77 subgenomic replicon assay; type: cell-based, Hepatitis C virus; settings: for Plasma Shift fold: EC50 with 40% human serum vs without, GT-1a and GT-1b
# [2] = system: HCV GT-1b Con1 subgenomic replicon; assay: Stable HCV GT-1b Con1 subgenomic replicon assay; type: cell-based, Hepatitis C virus
# [3] = system: HCV GT-1b Con1 subgenomic replicon; settings: genotype not given; cited from earlier work
# [4] = system: GT-1b Con1 transient replicon with NS5B clinical isolates; assay: Transient HCV replicon assay, panel of GT-1b NS5B clinical isolates; type: cell-based; settings: Hepatitis C virus, GT1B, read-out: mean EC50, GT 1b panel, geometric mean
# Pharmacokinetics in rat = type: in vivo, Male Wistar/Han (CRL:WI) rats; settings: male, Wistar/Han (CRL:WI), plasma, po
# Pharmacokinetics in dog = type: in vivo, Male beagle dogs; settings: male, beagle, plasma, po
# Procedure, shortened: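 Male beagle dogs with free access to food and water received a single oral dose of test compound by gavage in 2% Klucel LF in water. Blood was collected into EDTA tubes at typically 0.25, 0.5, 1, 2, 4, 6, 8 and 24 h post-dose. Plasma concentrations were measured by LC/MS/MS after protein precipitation with acetonitrile.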
compound,measurement,setting,value
CC(C)(C)NC(=O)N[C@H](C(=O)N1C[C@H]2[C@@H]([C@H]1C(=O)NC(CC1CCC1)C(=O)C(N)=O)C2(C)C)C(C)(C)C (stereo partly drawn) [Boceprevir],SVR rates,HCV genotype 1 (GT-1),≤ 68%
"COc1c(/C=C/c2ccc(NS(C)(=O)=O)cc2)cc(-c2cc(F)c[nH]c2=O)cc1C(C)(C)C [Compound 7, reference compound]",pEC50,"[1]; Hepatitis C virus, GT1A, read-out: GT-1a EC50",8.10
same,pEC50,"[2]; Hepatitis C virus, GT1B, read-out: GT-1b EC50",8.52
same,activity in the HCV subgenomic replicon assay,[3],single digit nM
CC(C)(C)c1cc(-c2cc(F)c[nH]c2=O)c2ncc(-c3ccc(NS(C)(=O)=O)cc3)cc2c1 [Compound 34],drop in activity,"[1]; desmethoxy analog vs 33, replicon GT-1a and GT-1b",4-to 6 fold
"COc1c(C(C)(C)C)cc(-n2ccc(=O)[nH]c2=O)c2ncc(-c3ccc(NS(C)(=O)=O)cc3)cc12 [Compound 35, N-[4-[6-tert-Butyl-8-(2,4-dioxopyrimidin-1-yl)-5-methoxy-3-quinolyl]phenyl] methanesulfonamide]",Plasma Shift fold,[1],1.7–2.2 fold
"COc1c(C(C)(C)C)cc(-n2ccc(=O)[nH]c2=O)c2ccc(-c3ccc(NS(C)(=O)=O)cc3)cc12 [Compound 36, N-[4-[7-tert-Butyl-5-(2,4-dioxopyrimidin-1-yl)-8-methoxy-2-naphthyl]phenyl] methanesulfonamide]",increase in potency against both genotypes with respect to quinoline 35,[1]; replicon GT-1a and GT-1b,2- to 3 fold
"COc1c(C(C)(C)C)cc(-c2ccc[nH]c2=O)c2ncc(-c3ccc(NS(C)(=O)=O)cc3)cc12 [Compound 39, N-[4-[6-tert-Butyl-5-methoxy-8-(2-oxo-1H-pyridin-3-yl)-3-quinolyl]phenyl] methanesulfonamide]",Plasma Shift fold,[1],0.8–3.5 fold
"COc1ccc(-c2cc(C(C)(C)C)c(OC)c3cc(-c4ccc(NS(C)(=O)=O)cc4)cnc23)c(=O)[nH]1 [Compound 41, N-[4-[6-tert-Butyl-5-methoxy-8-(6-methoxy-2-oxo-1H-pyridin-3-yl)-3-quinolyl]phenyl] methanesulfonamide]",improvement in the 40% HS replicon assay,[1]; vs lead compound 7,6 fold
same,pEC50,[4],9.59
same,concentration at 8 h,Pharmacokinetics in rat,1220 nM
same,concentration at 8 h,Pharmacokinetics in dog,1950 nM
COc1c(C(C)(C)C)cc(N2CCCNC2=O)c2ncc(-c3ccc(NS(C)(=O)=O)cc3)cc12 [Compound 43],decrease in potency against GT-1a,[1]; vs dihydrouracil 42,14 fold
same,decrease in potency against GT-1b,[2]; vs dihydrouracil 42,6 fold
COc1c(C(C)(C)C)cc(-c2cn(C)c(=O)[nH]c2=O)c2ncc(-c3ccc(NS(C)(=O)=O)cc3)cc12 [Compound 44],increase in potency against both genotypes with respect to quinoline 35,[1]; replicon GT-1a and GT-1b,~ 2 fold
"COc1ccc(-c2cc(C(C)(C)C)c(OC)c3cc(N4CC[C@H](CNS(C)(=O)=O)C4)cnc23)c(=O)[nH]1 [Compound 50, N-[[(3S)-1-[6-tert-butyl-5-methoxy-8-(6-methoxy-2-oxo-1H-pyridin-3-yl)-3-quinolyl]pyrrolidin-3-yl]methyl]methanesulfonamide]",concentration at 8 h,Pharmacokinetics in rat,3500 nM
"COc1c(C2(C(F)F)CC2)cc(-n2ccc(=O)[nH]c2=O)c2ncc(-c3ccc(NS(C)(=O)=O)cc3)cc12 [Compound 53, N-[4-[6-[1-(Difluoromethyl)cyclopropyl]-8-(2,4-dioxopyrimidin-1-yl)-5-methoxy-3-quinolyl]phenyl]methanesulfonamide]",improvement in potency with respect to compounds 51 and 52,[1]; replicon GT-1a and GT-1b,3- to 9 fold
CCC[C@H](NC(=O)[C@@H]1[C@H]2CCC[C@H]2CN1C(=O)[C@@H](NC(=O)[C@@H](NC(=O)c1cnccn1)C1CCCCC1)C(C)(C)C)C(=O)C(=O)NC1CC1 [Telaprevir],SVR rates,HCV genotype 1 (GT-1),up to 75%
